Measured values published in ChEMBL document CHEMBL1132232, “7alpha-Iodo and 7alpha-fluoro steroids as androgen receptor-mediated imaging agents” (J Med Chem, 1999).

How the values were obtained:
Rattus norvegicus [1] = assay: Distribution of tissue Radioactivity following subcutaneous injection of […] of 5-alpha-DHT 15 min before the administration of the [125I]- tracer castrated male rat kidney at 1 hour time; type: ADME, organism-based; details: in vivo, sc
In short: (§1)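 Castrated male Sprague–Dawley rats, about 250 g, received 5α-DHT subcutaneously in propylene glycol/saline (3:2) 15 min before a tail-vein 125I tracer (5.4 μCi, 2.4 pmol, in ethanol/saline 1:4). There were 5–6 rats per group. At 1 h, rats were ether-anesthetized and exsanguinated. Tissues were weighed and counted as % injected dose/g, plus the prostate/blood ratio.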

Rattus norvegicus [2] = assay: Distribution of tissue Radioactivity following Intravenous injection into castrated male rat kidney at 4 hours time; type: ADME, organism-based; details: in vivo
In short: (§2)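 Male Sprague–Dawley rats, about 250 g, were castrated and injected the next day via the tail vein with 5.4 μCi (2.4 pmol) of 125I tracer in ethanol/saline (1:4). There were 5–6 rats per group. At 0.5, 1, 2 or 4 h, rats were ether-anesthetized and killed by exsanguination. Tissues were dissected, weighed and counted, giving % injected dose/g and prostate/blood ratios.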

[3] = molecular target: T1, Androgen receptor (Homo sapiens) (UniProt P10275); details: CV-1
T1 sequence (whole entry): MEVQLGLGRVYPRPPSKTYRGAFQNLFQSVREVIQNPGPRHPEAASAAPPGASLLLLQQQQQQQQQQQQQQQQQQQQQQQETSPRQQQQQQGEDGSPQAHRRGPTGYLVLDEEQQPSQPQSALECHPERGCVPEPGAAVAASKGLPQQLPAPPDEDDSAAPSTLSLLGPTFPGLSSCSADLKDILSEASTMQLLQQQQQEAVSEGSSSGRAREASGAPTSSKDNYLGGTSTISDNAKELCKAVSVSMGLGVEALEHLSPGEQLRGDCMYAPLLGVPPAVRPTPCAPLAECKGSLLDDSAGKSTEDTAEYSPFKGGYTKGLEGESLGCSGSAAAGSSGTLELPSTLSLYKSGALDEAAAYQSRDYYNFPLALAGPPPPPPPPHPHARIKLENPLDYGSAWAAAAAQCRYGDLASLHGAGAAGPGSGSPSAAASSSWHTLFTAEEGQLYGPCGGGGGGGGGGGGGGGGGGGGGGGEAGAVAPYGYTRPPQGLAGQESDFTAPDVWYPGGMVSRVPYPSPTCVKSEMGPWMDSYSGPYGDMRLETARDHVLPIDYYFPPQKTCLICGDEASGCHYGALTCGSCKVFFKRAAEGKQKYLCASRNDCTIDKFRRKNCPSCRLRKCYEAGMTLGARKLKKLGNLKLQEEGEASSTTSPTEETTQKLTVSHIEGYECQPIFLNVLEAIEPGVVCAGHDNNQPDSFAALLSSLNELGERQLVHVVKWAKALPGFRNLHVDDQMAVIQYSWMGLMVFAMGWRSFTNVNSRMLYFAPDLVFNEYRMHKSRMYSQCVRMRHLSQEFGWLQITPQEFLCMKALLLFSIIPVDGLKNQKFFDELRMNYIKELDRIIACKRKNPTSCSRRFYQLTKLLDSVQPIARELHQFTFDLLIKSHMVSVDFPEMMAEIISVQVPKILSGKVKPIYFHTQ

Rattus norvegicus [4] = assay: Distribution of tissue Radioactivity following Intravenous injection into castrated male rat thyroid at 0.5 hours time; type: ADME, organism-based, Thyroid gland; details: in vivo; in short: as §2
Rattus norvegicus [5] = assay: Distribution of tissue Radioactivity following subcutaneous injection of […] of 5-alpha-DHT 15 min before the administration of the [125I]- tracer castrated male rat liver at 1 hour time; type: ADME, organism-based; details: in vivo, sc; in short: as §1
Rattus norvegicus [6] = assay: Distribution of tissue Radioactivity following Intravenous injection into castrated male rat kidney at 0.5 hours time; type: ADME, organism-based; details: in vivo; in short: as §2
Rattus norvegicus [7] = assay: Distribution of tissue Radioactivity following Intravenous injection into castrated male rat prostate at 4 hours time; type: ADME, organism-based, Prostate gland; details: in vivo; in short: as §2
Rattus norvegicus [8] = assay: Distribution of tissue Radioactivity following Intravenous injection into castrated male rat prostate/blood at 0.5 hours time; type: ADME, organism-based; details: in vivo; in short: as §2
Rattus norvegicus [9] = assay: Distribution of tissue Radioactivity following subcutaneous injection of […] of 5-alpha-DHT 15 min before the administration of the [125I]- tracer castrated male rat fat at 1 hour time; type: ADME, organism-based, Adipose tissue; details: in vivo, sc; in short: as §1
Rattus norvegicus [10] = assay: Distribution of tissue Radioactivity following Intravenous injection into castrated male rat lung at 0.5 hours time; type: ADME, organism-based; details: in vivo; in short: as §2
Rattus norvegicus [11] = assay: Distribution of tissue Radioactivity following Intravenous injection into castrated male rat liver at 2 hours time; type: ADME, organism-based; details: in vivo; in short: as §2
Rattus norvegicus [12] = assay: Distribution of tissue Radioactivity following Intravenous injection into castrated male rat blood at 2 hours time; type: ADME, organism-based; details: in vivo; in short: as §2
Rattus norvegicus [13] = assay: Distribution of tissue Radioactivity following Intravenous injection into castrated male rat spleen at 2 hours time; type: ADME, organism-based; details: in vivo; in short: as §2
Rattus norvegicus [14] = assay: Distribution of tissue Radioactivity following Intravenous injection into castrated male rat prostate/blood at 1 hours time; type: ADME, organism-based; details: other tissue; in short: as §2
Rattus norvegicus [15] = assay: Distribution of tissue Radioactivity following Intravenous injection into castrated male rat muscle at 4 hours time; type: ADME, organism-based; details: in vivo; in short: as §2
Rattus norvegicus [16] = assay: Distribution of tissue Radioactivity following Intravenous injection into castrated male rat lung at 1 hour time; type: ADME, organism-based; details: in vivo; in short: as §2
Rattus norvegicus [17] = assay: Distribution of tissue Radioactivity following Intravenous injection into castrated male rat muscle at 2 hours time; type: ADME, organism-based; details: in vivo; in short: as §2
Rattus norvegicus [18] = assay: Distribution of tissue Radioactivity following subcutaneous injection of […] of 5-alpha-DHT 15 min before the administration of the [125I]- tracer castrated male rat spleen at 1 hour time; type: ADME, organism-based; details: in vivo, sc; in short: as §1
Rattus norvegicus [19] = assay: Distribution of tissue Radioactivity following Intravenous injection into castrated male rat thyroid at 2 hours time; type: ADME, organism-based, Thyroid gland; details: in vivo; in short: as §2
Rattus norvegicus [20] = assay: Distribution of tissue Radioactivity following Intravenous injection into castrated male rat blood at 4 hours time; type: ADME, organism-based; details: in vivo; in short: as §2
Rattus norvegicus [21] = assay: Distribution of tissue Radioactivity following subcutaneous injection of […] of 5-alpha-DHT 15 min before the administration of the [125I]- tracer castrated male rat muscle at 1 hour time; type: ADME, organism-based; details: in vivo, sc; in short: as §1
Rattus norvegicus [22] = assay: Distribution of tissue Radioactivity following Intravenous injection into castrated male rat liver at 1 hour time; type: ADME, organism-based; details: in vivo; in short: as §2
Rattus norvegicus [23] = assay: Distribution of tissue Radioactivity following Intravenous injection into castrated male rat lung at 2 hours time; type: ADME, organism-based; details: in vivo; in short: as §2
Rattus norvegicus [24] = assay: Distribution of tissue Radioactivity following Intravenous injection into castrated male rat blood at 1 hour time; type: ADME, organism-based; details: in vivo; in short: as §2
Rattus norvegicus [25] = assay: Distribution of tissue Radioactivity following Intravenous injection into castrated male rat fat at 2 hours time; type: ADME, organism-based, Adipose tissue; details: in vivo; in short: as §2
Rattus norvegicus [26] = assay: Distribution of tissue Radioactivity following Intravenous injection into castrated male rat fat at 0.5 hours time; type: ADME, organism-based, Adipose tissue; details: in vivo; in short: as §2

C[C@]12CCC(=O)CC1C[C@@H](I)[C@@H]1[C@@H]2CC[C@@]2(C)[C@H]1CC[C@]2(C)O (stereo partly specified)
Biodistribution (Rattus norvegicus [1]): 0.3%
Biodistribution (Rattus norvegicus [2]): 0.23%
RSA [3]: 28
Biodistribution (Rattus norvegicus [4]): 1.58%
Dose/g (Rattus norvegicus [5]): 0.36%
Biodistribution (Rattus norvegicus [6]): 0.26%
Biodistribution (Rattus norvegicus [7]): 0.44%
Dose/g (Rattus norvegicus [8]): 0.7%
Biodistribution (Rattus norvegicus [9]): 0.29%
Dose/g (Rattus norvegicus [10]): 0.22%
Biodistribution (Rattus norvegicus [11]): 0.23%
Biodistribution (Rattus norvegicus [12]): 0.31%
Biodistribution (Rattus norvegicus [13]): 0.15%
Biodistribution (Rattus norvegicus [14]): 1.17%
Biodistribution (Rattus norvegicus [15]): 0.07%
Biodistribution (Rattus norvegicus [16]): 0.24%
Dose/g (Rattus norvegicus [17]): 0.07%
Dose/g (Rattus norvegicus [18]): 0.18%
Dose/g (Rattus norvegicus [19]): 3.55%
Dose/g (Rattus norvegicus [20]): 0.37%
Biodistribution (Rattus norvegicus [21]): 0.08%
Biodistribution (Rattus norvegicus [22]): 0.29%
Biodistribution (Rattus norvegicus [23]): 0.24%
Biodistribution (Rattus norvegicus [24]): 0.33%
Dose/g (Rattus norvegicus [25]): 0.2%
Biodistribution (Rattus norvegicus [26]): 0.2%
